Active and inactive are the calls of the source. No cut-off for these calls is given here.
How the values were obtained:
[1] = Binding affinity to human full-length N-terminal His6-tagged Bcl2 R106A/R109A mutant expressed in Escherichia coli S12 extract by isothermal titration calorimetry
[2] = Binding affinity to human full-length N-terminal His6-tagged prephosphorylated Bcl2 R106A/R109A mutant expressed in Escherichia coli S12 extract by isothermal titration calorimetry
HL-60 = experiment: Induction of apoptosis in human HL-60 cells measured after 48 hrs by FITC-Annexin V/PS staining based; assay type: functional, cell-based; settings: HL-60, 48 h
OCI-AML-3 = experiment: Induction of apoptosis in human OCI-AML-3 cells measured after 48 hrs by FITC-Annexin V/PS staining based; assay type: functional, cell-based; settings: OCI-AML-3, 48 h
KG-1 = experiment: Induction of apoptosis in human KG-1 cells measured after 48 hrs by FITC-Annexin V/PS staining based; assay type: functional, cell-based; settings: KG-1, 48 h
MCF7 = experiment: Induction of apoptosis in human MCF7 cells measured after 48 hrs by FITC-Annexin V/PS staining based; assay type: functional, cell-based; settings: MCF7, 48 h
[3] = target: T1, Apoptosis regulator Bcl-2 (Homo sapiens, UniProt P10415); experiment: Induction of BCl-2 dephosphorylation in human HL-60 cells at 1 to 5 uM measured after 24 hrs by coimmunoprecipitation method; assay type: cell-based; settings: dose microM 1-5, time 24.0 hrs
T1 sequence (P10415 whole entry): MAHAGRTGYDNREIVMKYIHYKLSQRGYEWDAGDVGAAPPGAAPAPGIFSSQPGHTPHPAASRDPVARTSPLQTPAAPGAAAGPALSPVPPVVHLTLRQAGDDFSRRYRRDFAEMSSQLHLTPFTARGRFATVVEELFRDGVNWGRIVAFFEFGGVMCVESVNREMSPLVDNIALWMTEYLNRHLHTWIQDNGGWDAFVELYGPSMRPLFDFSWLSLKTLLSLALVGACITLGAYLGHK
Summary of the method: (§1)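 Cells treated for 24 h, then lysed in 1% CHAPS buffer. 500 μg total protein precleared with protein A-Sepharose, incubated overnight with 5 μg specific antibody, captured on protein A-Sepharose or G-agarose, then immunoblotted. Bax/Bcl-2 complex, pBcl-2 (Ser70) and total Bcl-2 read out; n = 3 independent samples.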

[4] = target: T1, Apoptosis regulator Bcl-2; experiment: Induction of BCl-2 dephosphorylation in human HL-60 cells assessed as increase in Bax expression at 1 to 5 uM measured after 24 hrs by coimmunoprecipitation method; assay type: cell-based; settings: dose microM 1-5, time 24.0 hrs; summary of the method: as §1
[5] = target: T1, Apoptosis regulator Bcl-2; experiment: Induction of BCl-2 dephosphorylation in human OCI-AML-3 cells at 1 to 5 uM measured after 24 hrs by coimmunoprecipitation method; assay type: cell-based; settings: dose microM 1-5, time 24.0 hrs; summary of the method: as §1
[6] = target: T1, Apoptosis regulator Bcl-2; experiment: Induction of BCl-2 dephosphorylation in human OCI-AML-3 cells assessed as increase in Bax expression at 1 to 5 uM measured after 24 hrs by coimmunoprecipitation method; assay type: cell-based; settings: dose microM 1-5, time 24.0 hrs; summary of the method: as §1
[7] = target: T1, Apoptosis regulator Bcl-2; experiment: Binding affinity to human full-length N-terminal His6-tagged Bcl2 (2 to 206 residues) expressed in Escherichia coli S12 extract after 30 mins using FAM-labelled compound by fluorescence polarization assay
[8] = target: T1, Apoptosis regulator Bcl-2; experiment: Binding affinity to human full-length N-terminal His6-tagged prephosphorylated Bcl2 (2 to 206 residues) expressed in Escherichia coli S12 extract after 30 mins using FAM-labelled compound by fluorescence polarization assay
[9] = Binding affinity to human full-length N-terminal His6-tagged Bcl2 R106A/R109A mutant expressed in Escherichia coli S12 extract after 30 mins using FAM-labelled compound by fluorescence polarization assay
[10] = Binding affinity to human full-length N-terminal His6-tagged prephosphorylated Bcl2 R106A/R109A mutant expressed in Escherichia coli S12 extract after 30 mins using FAM-labelled compound by fluorescence polarization assay
[11] = target: T1, Apoptosis regulator Bcl-2; experiment: Inhibition of FAM-Bim peptide binding to human full-length N-terminal His6-tagged Bcl2 (2 to 206 residues) expressed in Escherichia coli S12 extract measured after 30 mins by fluorescence polarization assay
[12] = Inhibition of FAM-Bim peptide binding to human full-length N-terminal His6-tagged Bcl2 R106A/R109A mutant expressed in Escherichia coli S12 extract measured after 30 mins by fluorescence polarization assay
Bcl-2-like protein 1 [13] = target: T2, Bcl-2-like protein 1 (Homo sapiens, UniProt Q07817); experiment: Inhibition of FAM-Bim peptide binding to Bcl-xl (unknown origin) measured after 30 mins by fluorescence polarization assay
T2 sequence (Q07817 whole entry): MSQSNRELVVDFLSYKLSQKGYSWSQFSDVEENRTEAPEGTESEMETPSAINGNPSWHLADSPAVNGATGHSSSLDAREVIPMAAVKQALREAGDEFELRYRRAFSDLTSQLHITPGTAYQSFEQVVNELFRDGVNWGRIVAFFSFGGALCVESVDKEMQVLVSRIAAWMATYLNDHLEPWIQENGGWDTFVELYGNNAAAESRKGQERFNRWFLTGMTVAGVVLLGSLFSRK

[14] = target: Induced myeloid leukemia cell differentiation protein Mcl-1 (Homo sapiens, UniProt Q07820); experiment: Inhibition of FAM-Bim peptide binding to MCl1 (unknown origin) measured after 30 mins by fluorescence polarization assay
Induced myeloid leukemia cell differentiation protein Mcl-1, sequence (Q07820 whole entry): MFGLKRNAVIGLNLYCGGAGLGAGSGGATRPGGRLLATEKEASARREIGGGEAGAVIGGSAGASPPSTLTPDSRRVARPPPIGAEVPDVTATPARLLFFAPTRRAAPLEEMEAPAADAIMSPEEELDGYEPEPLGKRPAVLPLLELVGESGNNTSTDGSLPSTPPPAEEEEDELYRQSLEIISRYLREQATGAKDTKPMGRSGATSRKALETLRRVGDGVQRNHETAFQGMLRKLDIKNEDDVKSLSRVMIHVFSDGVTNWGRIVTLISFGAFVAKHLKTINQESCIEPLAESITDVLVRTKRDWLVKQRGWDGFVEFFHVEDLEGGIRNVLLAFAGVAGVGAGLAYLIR

[15] = target: T1, Apoptosis regulator Bcl-2; experiment: Induction of BCl-2 dephosphorylation in human HL-60 cells at 5 to 15 uM measured after 24 hrs by coimmunoprecipitation method; assay type: cell-based; settings: filed as modulator, dose microM 5-15, time 24.0 hrs; summary of the method: as §1
[16] = target: T1, Apoptosis regulator Bcl-2; experiment: Induction of BCl-2 dephosphorylation in human OCI-AML-3 cells at 5 to 10 uM measured after 24 hrs by coimmunoprecipitation method; assay type: cell-based; settings: dose microM 5-10, time 24.0 hrs; summary of the method: as §1
[17] = target: T1, Apoptosis regulator Bcl-2; experiment: Induction of BCl-2 dephosphorylation in human HL-60 cells assessed as increase in Bax expression at 5 to 15 uM measured after 24 hrs by coimmunoprecipitation method; assay type: cell-based; settings: filed as modulator, dose microM 5-15, time 24.0 hrs; summary of the method: as §1
[18] = target: T1, Apoptosis regulator Bcl-2; experiment: Induction of BCl-2 dephosphorylation in human OCI-AML-3 cells assessed as increase in Bax expression at 5 to 10 uM measured after 24 hrs by coimmunoprecipitation method; assay type: cell-based; settings: dose microM 5-10, time 24.0 hrs; summary of the method: as §1
Bcl-2-like protein 1 [19] = target: T2, Bcl-2-like protein 1; experiment: Effect on Bcl-xl phosphorylation in human HL-60 cells at 1 to 30 uM by Western blot analysis; settings: dose microM 1-30
[20] = Resistance ratio of EC50 for induction of apoptosis in human HL-60 cells to EC50 for Induction of apoptosis in human KG-1 cells; assay type: functional
[21] = Resistance ratio of EC50 for induction of apoptosis in human OCI-AML-3 cells to EC50 for Induction of apoptosis in human KG-1 cells; assay type: functional
[22] = Resistance ratio of EC50 for induction of apoptosis in human HL-60 cells to EC50 for Induction of apoptosis in human MCF7 cells; assay type: functional
[23] = Resistance ratio of EC50 for induction of apoptosis in human OCI-AML-3 cells to EC50 for Induction of apoptosis in human MCF7 cells; assay type: functional
[24] = target: T1, Apoptosis regulator Bcl-2; experiment: Induction of BCl-2 dephosphorylation in human HL-60 cells at 5 to 10 uM measured after 24 hrs by coimmunoprecipitation method; assay type: cell-based; settings: dose microM 5-10, time 24.0 hrs; summary of the method: as §1
[25] = target: T1, Apoptosis regulator Bcl-2; experiment: Induction of BCl-2 dephosphorylation in human HL-60 cells assessed as increase in Bax expression at 5 to 10 uM measured after 24 hrs by coimmunoprecipitation method; assay type: cell-based; settings: dose microM 5-10, time 24.0 hrs; summary of the method: as §1
[26] = target: T1, Apoptosis regulator Bcl-2; experiment: Effect on Bcl2 phosphorylation in human HL-60 cells by Western blot analysis

| EC50 (HL-60) [nM] | EC50 (OCI-AML-3) [nM] | EC50 (KG-1) [nM] | EC50 (MCF7) [nM] | Ki [11] [nM] | Ki (Bcl-2-like protein 1 [13]) [nM] | Ki [14] [nM] | Structure (SMILES) | Ki [12] [nM] | also measured |
| --- | --- | --- | --- | --- | --- | --- | --- | --- | --- |
| 8100 | 6800 | 850 | 1350 |  |  |  | CC1(C)CCC(CN2CCN(c3ccc(C(=O)NS(=O)(=O)c4ccc(NCC5CCOCC5)c([N+](=O)[O-])c4)c(Oc4cnc5[nH]ccc5c4)c3)CC2)=C(c2ccc(Cl)cc2)C1 [VENETOCLAX] |  | Kd [1]: 4.5 nM; Kd [2]: 5.5 nM; Activity [3]: inactive; Activity [4]: inactive; Activity [5]: inactive; Activity [6]: inactive |
|  |  |  |  |  |  |  | CC[C@H](C)[C@H](NC(=O)[C@H](CCCNC(=N)N)NC(=O)[C@H](CCCNC(=N)N)NC(=O)[C@H](CC(C)C)NC(=O)[C@H](CS)NC(=O)[C@H](CCC(=O)O)NC(=O)[C@H](CO)NC(=O)[C@H](CC(C)C)NC(=O)[C@H](CCCCN)NC(=O)[C@H](CCCCN)NC(=O)[C@@H](NC(=O)[C@H](CO)NC(=O)[C@H](C)NC(=O)[C@H](CC(=O)O)NC(=O)[C@H](CCC(N)=O)NC(=O)[C@@H]1CCCN1C(=O)[C@@H]1CCCN1C(=O)[C@@H](N)CCC(N)=O)[C@@H](C)O)C(=O)NCC(=O)N[C@@H](CC(=O)O)C(=O)N[C@@H](CCC(=O)O)C(=O)N[C@@H](CC(C)C)C(=O)N[C@@H](CC(=O)O)C(=O)N[C@@H](CO)C(=O)N[C@@H](CC(N)=O)C(=O)N[C@@H](CCSC)C(=O)N[C@@H](CCC(=O)O)C(=O)N[C@@H](CC(C)C)C(=O)N[C@@H](CCC(N)=O)C(=O)N[C@@H](CCCNC(=N)N)C(=O)N[C@@H](CCSC)C(=O)N[C@H](C(=O)N[C@@H](C)C(=O)N[C@@H](CC(=O)O)C(=O)N[C@H](C(=O)N[C@@H](CC(=O)O)C(=O)O)C(C)C)[C@@H](C)CC |  | Kd [7]: 19.6 nM; Kd [8]: 2.1 nM; Kd [9]: 15.5 nM; Kd [10]: 16.2 nM |
|  |  |  |  | 1270 |  |  | N#CC1=C(NCCC(=O)O)c2ccc(Sc3ccc(Br)cc3)c3cccc(c23)C1=O | 1440 |  |
|  |  |  |  | 850 | 750 | 490 | N#CC1=C(C#N)c2ccc(Sc3ccc(Br)cc3)c3cccc(c23)C1=O | 1670 |  |
|  |  |  |  | 1350 |  |  | N#CC1=C(NCCC(=O)NCc2ccccc2C(=O)O)c2ccc(Sc3ccc(Br)cc3)c3cccc(c23)C1=O | 1750 |  |
| 3800 | 4000 | 4900 | 5500 | 160 | 810 | 320 | N#CC1=C(NCCC(=O)NCc2ccc(C(=O)O)cc2)c2ccc(Sc3ccc(Br)cc3)c3cccc(c23)C1=O | 1650 | Activity [15]: Active; Activity ([16]; filed as modulator): Active; Activity [17]: Active; Activity ([18]; filed as modulator): Active; Activity (Bcl-2-like protein 1 [19]): inactive |
|  |  |  |  | 810 |  |  | N#CC1=C(NCCC(=O)NCCOCCO)c2ccc(Sc3ccc(Br)cc3)c3cccc(c23)C1=O | 770 |  |
| 16900 | 15400 | 2700 | 3100 | 210 | 550 | 350 | CCCCNC1=C(C#N)C(=O)c2cccc3c(Sc4ccc(Br)cc4)ccc1c23 | 150 | Ratio EC50 [20]: 5; Ratio EC50 [21]: 5; Ratio EC50 [22]: 5; Ratio EC50 [23]: 5; Activity [16]: inactive; Activity [18]: inactive; Activity [24]: inactive; Activity [25]: inactive; Activity [26]: inactive |
|  |  |  |  | 4320 |  |  | CN(C)c1ccc(CNC(=O)CCNC2=C(C#N)C(=O)c3cccc4c(Sc5ccc(Br)cc5)ccc2c34)cc1 | 840 |  |
|  |  |  |  | 1020 |  |  | N#CC1=C(NCCC(=O)NCc2cccc(C(=O)O)c2)c2ccc(Sc3ccc(Br)cc3)c3cccc(c23)C1=O | 1670 |  |
| 21700 | 22300 | 16800 | 18500 | 1050 | 1110 | 560 | N#CC1=C(NCCC(=O)NCc2ccccc2)c2ccc(Sc3ccc(Br)cc3)c3cccc(c23)C1=O | 1880 | Activity [16]: inactive; Activity [18]: inactive; Activity [24]: inactive; Activity [25]: inactive |
|  |  |  |  |  |  |  | CC1(C)CCC(c2ccc(Cl)cc2)=C(CN2CCN(c3ccc(C(=O)NS(=O)(=O)c4ccc(N[C@H](CCN5CCOCC5)CSc5ccccc5)c(S(=O)(=O)C(F)(F)F)c4)cc3)CC2)C1 [NAVITOCLAX] |  | Kd [1]: 27.8 nM; Kd [2]: 30.6 nM |
|  |  |  |  | 780 |  |  | N#CC1=C(NCc2ccc(C(=O)O)cc2)c2ccc(Sc3ccc(Br)cc3)c3cccc(c23)C1=O | 940 |  |

Reference: ChEMBL document CHEMBL4699647, “Targeting the Allosteric Pathway That Interconnects the Core-Functional Scaffold and the Distal Phosphorylation Sites for Specific Dephosphorylation of Bcl-2” (J Med Chem, 2020)
